Data: article PMC6309961 (The Journal of pharmacy and pharmacology, 2017)

Legend:
Type in all cases: biochemical
[1] = molecular target: CYP2E1 (Homo sapiens, UniProt P05181); assay: index substrate turnover in pooled HLM, HPLC; details: for IC50: human, microsomes
[2] = molecular target: T1, UGT2B7 (Homo sapiens, UniProt P16662); assay: glucuronidation of index substrate in pooled HLM, HPLC-UV; details: without preincubation; pH 7.5, 10 mM UDPGA, alamethicin
T1 sequence (P16662 24-529): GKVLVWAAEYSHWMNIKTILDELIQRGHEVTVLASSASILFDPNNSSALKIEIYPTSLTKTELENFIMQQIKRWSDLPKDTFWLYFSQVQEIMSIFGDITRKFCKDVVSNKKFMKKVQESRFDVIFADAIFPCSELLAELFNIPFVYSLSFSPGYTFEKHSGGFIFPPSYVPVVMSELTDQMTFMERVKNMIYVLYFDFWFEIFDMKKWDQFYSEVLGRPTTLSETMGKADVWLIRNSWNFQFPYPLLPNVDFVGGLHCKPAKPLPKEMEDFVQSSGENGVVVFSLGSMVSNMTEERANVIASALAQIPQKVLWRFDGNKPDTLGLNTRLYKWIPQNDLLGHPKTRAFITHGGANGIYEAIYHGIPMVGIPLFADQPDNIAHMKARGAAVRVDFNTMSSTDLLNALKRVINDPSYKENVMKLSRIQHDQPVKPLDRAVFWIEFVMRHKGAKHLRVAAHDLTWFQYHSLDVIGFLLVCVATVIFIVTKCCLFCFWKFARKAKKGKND
In short: (§1)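 Pooled HLMs (53 donors, 50–500 μg/ml) in 50 mm phosphate pH 7.5 with 5 mm MgCl2 and alamethicin […]. Test compound at 0–250 μm (seven levels) was dried, reconstituted in 1% methanol and not preincubated. Reactions started with UDPGA (10 mm final). Substrates: AZT (UGT2B7), oxazepam (UGT2B15). Acetonitrile stop (acidified for UGT2B7) with IS; HPLC-UV; duplicates; IC50 by nonlinear regression.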

[3] = molecular target: T2, CYP2B6 (Homo sapiens, UniProt P20813); assay: index substrate turnover in pooled HLM, HPLC; details: microsomes
T2 sequence (P20813 1-491): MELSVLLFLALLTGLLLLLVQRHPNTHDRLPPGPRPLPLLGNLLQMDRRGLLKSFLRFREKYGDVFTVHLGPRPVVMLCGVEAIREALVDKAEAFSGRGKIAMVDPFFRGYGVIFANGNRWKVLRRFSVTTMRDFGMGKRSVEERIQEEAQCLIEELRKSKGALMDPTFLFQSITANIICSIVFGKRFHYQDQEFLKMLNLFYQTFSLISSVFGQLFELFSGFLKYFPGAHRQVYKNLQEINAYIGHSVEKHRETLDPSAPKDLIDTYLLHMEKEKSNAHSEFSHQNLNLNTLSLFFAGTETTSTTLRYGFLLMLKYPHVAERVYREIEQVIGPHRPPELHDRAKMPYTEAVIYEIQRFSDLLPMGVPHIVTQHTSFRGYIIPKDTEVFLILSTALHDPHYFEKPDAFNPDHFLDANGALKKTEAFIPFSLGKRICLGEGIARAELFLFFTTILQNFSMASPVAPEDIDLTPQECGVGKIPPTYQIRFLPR
In short: (§2)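 Pooled HLMs (53 donors) in 50 mm phosphate pH 7.5 with 5 mm MgCl2, 0.5 mm NADP and an isocitrate/isocitric dehydrogenase regenerating system. Test compound at 0–600 μm (eight levels) was dried, reconstituted in 1% methanol, with or without 20-min 37°C preincubation. Substrates: phenacetin (1A2), bupropion (2B6), taxol (2C8), dextromethorphan (2D6). Acetonitrile stop (acidified for 2B6) with IS; HPLC-UV/fluorescence; duplicates; hyperbolic nonlinear-regression IC50.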

[4] = molecular target: CYP2C9 (Homo sapiens, UniProt P11712); assay: index substrate turnover in pooled HLM, HPLC; details: microsomes
Chain of CYP2C9 (P11712 whole entry): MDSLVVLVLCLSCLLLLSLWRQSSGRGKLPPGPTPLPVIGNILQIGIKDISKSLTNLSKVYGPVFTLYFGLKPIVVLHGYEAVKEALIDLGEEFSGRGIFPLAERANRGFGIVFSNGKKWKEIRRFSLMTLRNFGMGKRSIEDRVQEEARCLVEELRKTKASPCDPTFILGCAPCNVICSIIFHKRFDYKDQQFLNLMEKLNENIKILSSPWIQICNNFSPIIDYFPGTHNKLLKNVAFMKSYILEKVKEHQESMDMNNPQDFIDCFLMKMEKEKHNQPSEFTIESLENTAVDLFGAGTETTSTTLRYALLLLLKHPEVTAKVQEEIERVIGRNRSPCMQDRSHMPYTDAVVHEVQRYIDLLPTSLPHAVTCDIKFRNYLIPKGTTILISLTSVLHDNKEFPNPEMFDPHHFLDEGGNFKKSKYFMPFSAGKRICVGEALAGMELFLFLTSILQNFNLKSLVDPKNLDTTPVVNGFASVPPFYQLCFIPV

[5] = molecular target: T3, CYP2C8 (Homo sapiens, UniProt P10632); assay: index substrate turnover in pooled HLM, HPLC; details: microsomes
T3 sequence (P10632 1-490): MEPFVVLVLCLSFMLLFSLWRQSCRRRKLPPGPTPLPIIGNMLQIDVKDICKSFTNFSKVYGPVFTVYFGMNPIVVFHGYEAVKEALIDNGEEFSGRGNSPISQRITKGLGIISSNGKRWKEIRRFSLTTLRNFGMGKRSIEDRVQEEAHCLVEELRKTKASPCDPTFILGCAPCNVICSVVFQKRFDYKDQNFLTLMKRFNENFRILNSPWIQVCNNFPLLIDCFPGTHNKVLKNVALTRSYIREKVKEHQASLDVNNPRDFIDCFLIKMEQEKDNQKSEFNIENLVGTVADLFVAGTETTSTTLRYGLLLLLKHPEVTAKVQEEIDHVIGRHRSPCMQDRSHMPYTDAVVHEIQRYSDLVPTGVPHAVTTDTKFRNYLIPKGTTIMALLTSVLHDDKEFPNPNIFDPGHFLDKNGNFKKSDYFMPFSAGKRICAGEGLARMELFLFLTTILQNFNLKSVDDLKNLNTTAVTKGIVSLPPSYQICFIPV
In short: as §2

[6] = molecular target: T4, CYP1A2 (Homo sapiens, UniProt P05177); assay: index substrate turnover in pooled HLM, HPLC; details: microsomes
T4 sequence (P05177 2-516): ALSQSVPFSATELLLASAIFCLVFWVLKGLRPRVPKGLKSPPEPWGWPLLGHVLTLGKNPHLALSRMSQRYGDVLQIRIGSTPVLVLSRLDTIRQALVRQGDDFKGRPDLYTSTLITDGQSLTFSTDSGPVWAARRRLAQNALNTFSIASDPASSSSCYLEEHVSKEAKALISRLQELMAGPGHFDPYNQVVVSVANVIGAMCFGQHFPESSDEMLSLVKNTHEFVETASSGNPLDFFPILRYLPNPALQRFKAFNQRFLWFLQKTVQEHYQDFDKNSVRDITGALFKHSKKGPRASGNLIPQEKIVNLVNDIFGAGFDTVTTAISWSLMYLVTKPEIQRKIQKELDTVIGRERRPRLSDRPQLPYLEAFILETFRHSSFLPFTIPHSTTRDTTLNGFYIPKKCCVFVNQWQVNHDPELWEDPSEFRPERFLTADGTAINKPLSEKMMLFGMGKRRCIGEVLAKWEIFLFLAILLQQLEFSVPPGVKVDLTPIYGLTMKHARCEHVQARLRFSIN
In short: as §2

[7] = molecular target: CYP2C19 (Homo sapiens, UniProt P33261); assay: index substrate turnover in pooled HLM, HPLC; details: microsomes
Chain of CYP2C19 (P33261 whole entry): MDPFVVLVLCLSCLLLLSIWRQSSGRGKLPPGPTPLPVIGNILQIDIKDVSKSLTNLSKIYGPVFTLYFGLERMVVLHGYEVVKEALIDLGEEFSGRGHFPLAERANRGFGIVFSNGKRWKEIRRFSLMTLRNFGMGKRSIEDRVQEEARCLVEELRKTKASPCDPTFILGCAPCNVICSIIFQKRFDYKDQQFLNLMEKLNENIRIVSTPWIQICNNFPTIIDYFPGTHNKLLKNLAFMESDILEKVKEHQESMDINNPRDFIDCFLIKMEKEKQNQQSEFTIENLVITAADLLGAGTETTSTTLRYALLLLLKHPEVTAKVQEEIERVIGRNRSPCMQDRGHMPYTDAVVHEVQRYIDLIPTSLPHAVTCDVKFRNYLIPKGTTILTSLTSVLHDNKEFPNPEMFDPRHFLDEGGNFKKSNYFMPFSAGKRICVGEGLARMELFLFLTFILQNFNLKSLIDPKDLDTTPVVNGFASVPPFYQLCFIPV

[8] = molecular target: CYP2D6 (Homo sapiens, UniProt P10635); assay: index substrate turnover in pooled HLM, HPLC; details: microsomes
Chain of CYP2D6 (P10635 whole entry): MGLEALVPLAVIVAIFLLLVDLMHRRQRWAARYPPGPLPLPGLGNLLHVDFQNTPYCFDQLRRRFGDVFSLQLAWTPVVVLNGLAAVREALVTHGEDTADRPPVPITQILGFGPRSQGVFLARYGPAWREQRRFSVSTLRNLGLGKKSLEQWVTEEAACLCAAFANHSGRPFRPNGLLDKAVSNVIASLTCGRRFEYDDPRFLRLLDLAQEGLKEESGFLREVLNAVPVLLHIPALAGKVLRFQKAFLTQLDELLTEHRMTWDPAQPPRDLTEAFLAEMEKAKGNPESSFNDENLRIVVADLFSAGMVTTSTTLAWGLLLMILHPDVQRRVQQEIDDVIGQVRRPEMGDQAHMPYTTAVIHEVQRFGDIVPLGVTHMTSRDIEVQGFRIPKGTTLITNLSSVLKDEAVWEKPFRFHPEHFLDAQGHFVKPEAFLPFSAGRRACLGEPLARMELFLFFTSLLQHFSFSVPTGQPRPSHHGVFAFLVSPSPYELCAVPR
In short: as §2

[9] = molecular target: T5, UGT2B15 (Homo sapiens, UniProt P54855); assay: glucuronidation of index substrate in pooled HLM, HPLC-UV; details: without preincubation; pH 7.5, 10 mM UDPGA, alamethicin
T5 sequence (P54855 24-530): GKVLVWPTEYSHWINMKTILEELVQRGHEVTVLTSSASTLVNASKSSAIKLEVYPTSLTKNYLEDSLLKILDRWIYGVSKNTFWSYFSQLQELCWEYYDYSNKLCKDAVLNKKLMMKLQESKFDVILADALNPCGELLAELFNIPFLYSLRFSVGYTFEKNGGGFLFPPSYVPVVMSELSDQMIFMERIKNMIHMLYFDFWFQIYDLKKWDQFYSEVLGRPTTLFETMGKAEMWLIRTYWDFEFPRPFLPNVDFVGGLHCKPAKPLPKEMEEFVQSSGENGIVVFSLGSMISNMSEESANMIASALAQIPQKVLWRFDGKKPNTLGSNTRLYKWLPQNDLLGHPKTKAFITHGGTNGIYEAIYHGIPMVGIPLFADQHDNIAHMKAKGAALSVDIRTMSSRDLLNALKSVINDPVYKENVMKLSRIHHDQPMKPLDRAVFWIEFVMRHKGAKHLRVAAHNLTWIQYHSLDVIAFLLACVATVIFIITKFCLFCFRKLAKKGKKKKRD
In short: as §1

[10] = molecular target: T6, UGT1A6 (Homo sapiens, UniProt P19224); assay: glucuronidation of index substrate in pooled HLM, HPLC-UV; details: without preincubation; pH 7.5, 10 mM UDPGA, alamethicin
T6 sequence (P19224 27-532): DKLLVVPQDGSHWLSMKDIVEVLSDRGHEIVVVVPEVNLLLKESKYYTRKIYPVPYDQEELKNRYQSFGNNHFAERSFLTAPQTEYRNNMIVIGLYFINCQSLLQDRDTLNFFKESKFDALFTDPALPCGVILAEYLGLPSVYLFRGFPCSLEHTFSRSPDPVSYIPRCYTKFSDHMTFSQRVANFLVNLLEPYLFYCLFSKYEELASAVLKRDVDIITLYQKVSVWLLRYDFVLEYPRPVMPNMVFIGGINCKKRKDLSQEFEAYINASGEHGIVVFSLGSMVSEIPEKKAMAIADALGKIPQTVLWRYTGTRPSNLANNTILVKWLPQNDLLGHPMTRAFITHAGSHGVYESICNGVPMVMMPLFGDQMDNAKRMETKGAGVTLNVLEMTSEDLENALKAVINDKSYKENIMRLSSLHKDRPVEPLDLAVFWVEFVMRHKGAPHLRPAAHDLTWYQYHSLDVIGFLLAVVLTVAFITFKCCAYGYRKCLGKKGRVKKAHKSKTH

[11] = without preincubation, 37 °C, solvent effect

Chain of CYP2E1 (P05181 whole entry): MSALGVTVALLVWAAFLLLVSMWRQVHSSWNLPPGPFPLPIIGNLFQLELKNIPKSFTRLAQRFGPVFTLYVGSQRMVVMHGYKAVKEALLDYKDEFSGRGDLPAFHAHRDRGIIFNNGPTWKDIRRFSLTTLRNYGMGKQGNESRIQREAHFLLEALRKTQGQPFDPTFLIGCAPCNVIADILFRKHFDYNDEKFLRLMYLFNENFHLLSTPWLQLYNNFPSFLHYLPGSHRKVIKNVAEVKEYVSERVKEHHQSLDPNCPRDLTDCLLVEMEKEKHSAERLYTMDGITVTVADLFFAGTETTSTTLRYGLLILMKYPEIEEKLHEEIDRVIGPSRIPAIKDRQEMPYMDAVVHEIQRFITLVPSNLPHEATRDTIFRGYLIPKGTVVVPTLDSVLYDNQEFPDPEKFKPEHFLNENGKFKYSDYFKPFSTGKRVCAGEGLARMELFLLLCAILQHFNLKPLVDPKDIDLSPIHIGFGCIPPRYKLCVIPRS

Row | SMILES | DMSO / W/O (%) [1, 11] | IC50 [2] [µM] | IC50 [3] [µM] | IC50 [4] [µM] | IC50 [5] [µM] | IC50 [1] [µM] | IC50 [6] [µM] | IC50 [7] [µM] | IC50 [8] [µM] | IC50 [9] [µM] | IC50 [10] [µM] | MEOH / W/O (%) [1, 11]
1 | C[S+](C)[O-] [DMSO] | 0.06 % (v/v) |  |  |  |  |  |  |  |  |  |  | 
2 | O=c1cc(-c2ccc(O)c(O)c2)oc2cc(O)cc(O)c12 [luteolin] |  | > 250 | 103 | 28.9 | 2.5 | 89.3 | 3.5 | 47.9 | 153 | > 250 | > 250 | 
3 | CO [methanol] |  |  |  |  |  |  |  |  |  |  |  | 0.63 % (v/v)
4 | O=c1c(O)c(-c2ccc(O)c(O)c2)oc2cc(O)cc(O)c12 [quercetin] |  |  | 89.2 |  | 2.4 | 66.2 | 5.2 | 140 | 234 | > 250 |  | 
